Screening data (PubChem BioAssay)
Only some compounds are listed: those with a hit (about 2.4% of all), similar ones and a draw of the others.
Apaf-1 inh = human Apaf-1 inhibition | reconstituted apoptosome caspase-3 activity, DEVD-Rh110 fluorescence | inhibition, % at 20 µM | O14727 | 0.71% of 330,000 active; active = inhibition of at least 40% at 20 µM;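 also: plate controls were DMSO wells for no effect and DEVD-CHO caspase inhibitor wells for full effect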
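System – cell-free apoptosome with Apaf-1, procaspase-3 and caspase-9 · Buffer or medium – pH 7.5 Hepes buffer with CHAPS, BSA, DTT · Also added – cytochrome c with DEVD-Rh110 · Times – 30 min compound preincubation, 50 min activation, room temperature · Technique – Rh110 fluorescence intensity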
TMEM16A inh = blocks the mouse calcium-activated chloride channel TMEM16A; Q8BHY3; 1.2% of 310,000 active; AID 588511; HEK293 TMEM16A/YFP iodide influx fluorescence, ionomycin; normalized B-score (activity score, 25-100; higher = stronger inhibition) at 10 µM;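 active = ratio plate-corrected score three or more library SD toward inhibition, starting fluorescence score within five deviations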;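 also: score derived from kinetic fluorescence span divided by baseline fluorescence per well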
Target sequence (Q8BHY3 whole entry, looked up): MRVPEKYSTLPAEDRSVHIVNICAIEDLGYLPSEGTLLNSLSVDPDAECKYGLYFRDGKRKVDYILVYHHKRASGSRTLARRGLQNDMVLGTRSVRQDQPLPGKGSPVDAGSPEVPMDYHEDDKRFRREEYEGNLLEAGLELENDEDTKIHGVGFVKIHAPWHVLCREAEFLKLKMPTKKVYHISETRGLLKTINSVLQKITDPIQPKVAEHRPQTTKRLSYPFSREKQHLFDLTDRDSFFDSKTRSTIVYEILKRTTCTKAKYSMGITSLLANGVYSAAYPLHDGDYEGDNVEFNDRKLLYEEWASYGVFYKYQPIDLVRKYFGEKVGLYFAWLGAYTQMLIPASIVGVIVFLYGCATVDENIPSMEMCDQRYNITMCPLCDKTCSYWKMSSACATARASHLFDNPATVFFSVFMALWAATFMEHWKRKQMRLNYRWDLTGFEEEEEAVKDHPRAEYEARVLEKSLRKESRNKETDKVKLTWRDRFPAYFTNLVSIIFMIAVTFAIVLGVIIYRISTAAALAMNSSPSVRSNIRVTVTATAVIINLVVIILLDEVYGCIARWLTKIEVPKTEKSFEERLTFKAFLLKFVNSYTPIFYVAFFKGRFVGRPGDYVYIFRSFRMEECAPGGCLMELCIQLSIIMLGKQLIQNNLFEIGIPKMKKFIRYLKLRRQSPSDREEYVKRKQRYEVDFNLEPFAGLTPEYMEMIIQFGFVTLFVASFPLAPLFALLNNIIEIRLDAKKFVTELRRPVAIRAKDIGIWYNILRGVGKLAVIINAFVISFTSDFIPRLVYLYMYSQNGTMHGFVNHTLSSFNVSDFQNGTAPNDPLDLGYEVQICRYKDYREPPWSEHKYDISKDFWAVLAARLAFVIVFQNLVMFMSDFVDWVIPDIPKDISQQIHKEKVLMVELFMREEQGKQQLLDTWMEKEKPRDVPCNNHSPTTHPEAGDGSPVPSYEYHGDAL
UBC13 inh = inhibitors of human UBC13 polyubiquitin chain formation. 0.47% of 330,000 active. inhibition, % at 20 µM. TR-FRET. P61088; in the data active = inhibition above about 45%, passing the limit was not always enough
TMEM16A act = mouse TMEM16A channel activation, primary screen; Q8BHY3; HEK293 TMEM16A/YFP-H148Q/I152L, iodide quench fluorescence; active compounds read low; B-score at 10 µM; 0.3% of 340,000 active; AID 623877;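 active = fluorescence-ratio B-score plate-corrected deviation score at least 3 library SD below zero, with starting fluorescence score within 5 deviations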;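 also: channel opened by trigger with iodide after compound preincubation; score built on the fluorescence ratio of max minus min over baseline; more negative score means more quench and so TMEM16A activation or potentiation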
DNA FID counter = fluorescent intercalator displacement, NS3 helicase counter-screen; inhibition, % at 7.9 µM; DNA fluorescent intercalator displacement, fluorescence; 0.17% of 290,000 active; in the data active = inhibition above about 37%;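 also: 0% = vehicle and 100% = reference compound; higher means more ethidium bromide displaced from hairpin DNA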
Apaf-1 inh conf = Apaf-1 inhibition, single-dose confirmed; inhibition, % at 20 µM; AID 504614; shares compounds with Apaf-1 inh; 25% of 1,800 active; reconstituted apoptosome, caspase-3 DEVD-Rh110 fluorescence;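 active = mean inhibition of at least 40% at 20 µM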;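 also: plate controls were DMSO wells for no effect and DEVD-CHO caspase inhibitor control wells for full effect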
Rh110 quench = counter-screen for Apaf-1 inhibitors: fluorescence interference. activation (fluorescence interference), % at 20 µM. Rh110 fluorescence interference, quenched caspase reaction. AID 504615. 1,800 tested, under 10 active. shares compounds with Apaf-1 inh;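 active = signal rise of 40% or more at 20 µM, treated as a fluorescence artifact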
Apaf1 inh interf = counter-screen for Apaf-1 inhibitors: fluorescence interference, dose response | shares compounds with Apaf-1 inh | fluorescence interference counterscreen, Apaf-1 assay format | IC50, µM | 460 tested, under 10 active | AID 588538; call rule not given here
* = called active by the depositor; i = inactive; / = no result shown.

SMILES	Apaf-1 inh	TMEM16A inh	UBC13 inh	TMEM16A act	DNA FID counter	Apaf-1 inh conf	Rh110 quench	others
Cc1nn(CCC(=O)O)c2nc(-c3cccnc3)cc(C(F)(F)F)c12	-1.1	i	24.6	i	-7.0	/	/
O=C(O)CC1S/C(=N/N=C/c2ccc(-c3ccc(Cl)cc3[N+](=O)[O-])o2)NC1=O (stereo not drawn)	52.1*	i	-48.5	i	-24.9	29.0	4.5
CNC(=O)c1ccccc1NC(=O)C1CC(=O)N(C(C)C)C1 (stereo not drawn)	-3.1	i	10.5	i	0.6	/	/
O=c1cc(N/N=C/c2ccccc2)[nH]c(=O)[nH]1	68.2*	i	-33.2	i	/	43.1*	7.6	Apaf1 inh interf=>100
Cc1cccc(C(=O)NC(=S)NNC(=O)Cc2ccccc2)c1	5.3	i	-37.7	i	-1.8	/	/
CN1CCN(c2ccc(NC(=O)c3ccc(-c4ccc(Br)cc4)o3)cc2)CC1	45.3*	i	44.0	i	42.9*	41.8*	-1.6	Apaf1 inh interf=>100
O=C(C[C@H]1C[C@H](C(=O)N2CCCCC2)[C@@]2(CCc3ccccc3)c3[nH]c4cc(-c5ccco5)ccc4c3CCN2C1=O)NCCN1CCOCC1	47.7*	/	/	/	/	17.1	8.2
O=C(Nc1nnc(-c2ccccc2Cl)o1)c1ccco1	0.8	i	-20.4	i	-0.3	/	/
CCN1CCN(c2ccc(S(=O)(=O)N3CCCCC3)cc2NC(=O)/C=C/c2ccc(F)cc2)CC1	22.4	i	6.6	i	/	/	/
Clc1ccc(OCCSc2nnnn2C2CCCCC2)cc1	65.2*	i	0.2	i	-4.5	12.0	0.8
CC[C@]12c3[nH]c4ccccc4c3CCN1C(=O)C(CC(=O)NC/C=C(\C)CCC=C(C)C)C[C@@H]2C(=O)N1CCN(C(=O)c2ccco2)CC1 (stereo partly drawn)	21.9	/	23.2	/	/	/	/
C[C@@H](CN1C2=NC[C@H](Cc3ccc(O)cc3)N2C[C@H]1Cc1ccc(O)cc1)NC(=O)CCC1CCCCC1	3.2	i	44.2	i	12.5	/	/
CCc1ccc(C(C)NC(=S)NC2CCCCC2)cc1 (stereo not drawn)	16.3	i	3.0	i	-31.2	/	/
O=C(CC(C(=O)NCc1ccccc1)c1nc2ccccc2c(=O)[nH]1)NCc1ccccc1 (stereo not drawn)	-5.0	i	23.6	i	-2.0	/	/
N=c1n(CC(=O)c2ccc([N+](=O)[O-])cc2)c2ccccc2n1Cc1ccccc1	-11.1	i	6.2	i	5.6	/	/
O=[N+]([O-])c1ccccc1-c1ccc(C(=S)N2CCCC2)o1	47.3*	i	-46.2	i	-1.2	40.0	2.1	Apaf1 inh interf=>100
COc1ccc(/C=N/Nc2cc(N(C)C)nc(N(C)C)n2)cc1	96.6*	i	-15.9	i	-3.3	95.3*	3.7	Apaf1 inh interf=>100
Cc1ccc(C(=O)Cc2cc3ccccc3oc2=O)c(C)c1	10.6	i	3.4	i	-8.8	/	/
CCC(CO)Oc1cc(NCc2cccc(C)c2)c2ncn(C(C)C)c2c1 (stereo not drawn)	54.2*	/	-5.8	i	/	28.2	6.5
Cc1ccc2nc(N(CCCN(C)C)C(=O)c3ccc(S(=O)(=O)N4CCOCC4)cc3)sc2c1	4.2	i	15.2	i	24.5	/	/
Clc1ccc(CNC2CCCC2)c(Cl)c1	-28.9	i	3.5	i	-1.4	/	/
Cc1nn(-c2ccccc2)c2nc(C(F)(F)F)[nH]c(=O)c12	-2.1	i	-6.1	i	0.0	/	/
O=C(Nc1ccc(N2CCCCC2)cc1)c1ccc2ccccc2n1	18.6	i	-7.5	i	-3.0	/	/
COc1cc(NC(=O)c2cc(S(=O)(=O)N3CCCCC3)ccc2N2CCOCC2)cc(OC)c1	20.5	i	6.3	i	/	/	/
COc1ccc(CN=Cc2[nH]c3ccc(Br)c(Cl)c3c2O)cc1	44.7*	i	-70.6	i	-0.8	40.8*	-1.3	Apaf1 inh interf=>100
SMILES	Apaf-1 inh	TMEM16A inh	UBC13 inh	TMEM16A act	DNA FID counter	Apaf-1 inh conf	Rh110 quench	others
CN1CCc2cc3c(c4c2[C@H]1[C@H](O)c1ccccc1-4)OCO3	48.2*	i	-84.7	i	96.7*	33.7	3.3
Cc1coc2c1C(=O)C(=O)c1c-2ccc2c1CCCC2(C)C	76.6*	i	-81.0	i	-9.0	59.3*	9.9	Apaf1 inh interf=>100
N#Cc1ccc(C23CC4(C2)[C@H](CN(Cc2ccc(-c5ccccc5)cc2)[C@@H]4c2ccccc2)C3c2ccc(C(F)(F)F)cc2)cc1 (stereo partly drawn)	44.8*	i	-0.4	/	/	4.5	8.4
CC1CCN(CCCNC(=O)C2CCCN(c3ncnc4c3nc3n4CCCCC3)C2)CC1 (stereo not drawn)	8.4	i	12.1	i	1.0	/	/
O=C(/C=C/c1ccco1)c1ccc(NC(=O)C23CC4CC(CC(C4)C2)C3)cc1	45.4*	i	-0.6	i	-10.2	15.4	3.5
C=CCOC(=O)c1cn(CC)c2nc(C)ccc2c1=O	-5.0	i	-8.1	i	-2.4	/	/
COc1ccc(Cn2c(N)c(S(=O)(=O)c3cccs3)c3nc4ccccc4nc32)cc1	-7.6	i	7.5	i	1.5	/	/
Nc1ccc(CCc2ccc(N)cc2)cc1	-7.1	i	2.5	i	/	/	/
CCC(C)n1c(NC(=O)c2ccccc2)c(C#N)c2nc3ccccc3nc21 (stereo not drawn)	93.4*	i	-40.9	i	-1.3	32.6	9.2
c1cc2c3c(cccc3c1)NC1(CCC3(CC1)Nc1cccc4cccc(c14)N3)N2	40.1*	i	-35.8	i	-17.2	44.9*	8.0	Apaf1 inh interf=>100
CCCN1CCN(C(=O)C2CCN(S(=O)(=O)c3c(C)noc3/C=C/c3ccc(C)cc3)CC2)CC1	60.9*	i	20.1	i	20.4	27.1	0.8
Cc1ccccc1C(=O)N1CCC2CC1c1cc(-c3ccc(F)cc3)ccc12 (stereo not drawn)	/	/	/	i	/	/	/
CCOC(=O)C1Nc2ccccc2C2C(O)C(O)CC12 (stereo not drawn)	65.9*	i	-26.8	i	/	18.2	-6.5
CCN(CC(=O)N1CCc2ccccc2C1)S(=O)(=O)c1ccc2ccccc2c1	-15.0	i	-7.7	i	-27.8	/	/
CC(C)[n+]1ccn(C2=C([O-])c3ccccc3C(=O)/C2=N\S(=O)(=O)c2ccccc2)c1	46.2*	i	-57.6	i	4.8	68.3*	3.1	Apaf1 inh interf=>100
Cc1cc(O)c2c(c1O)C(=O)[C@]13C(=C2O)C(=O)[C@@H]2[C@@H](O)[C@H]1[C@@H]1[C@H](O)[C@H]3C(=O)C3=C(O)c4c(O)cc(C)c(O)c4C(=O)[C@]312	68.5*	/	-275.8	i	/	58.6*	6.7	Apaf1 inh interf=>100
CC(=O)Nc1ccc(S(=O)(=O)NC2=C(N3CCN(C)CC3)C(=O)c3ccccc3C2=O)cc1	60.3*	i	-122.4	i	13.2	46.2*	7.4	Apaf1 inh interf=>100
O=C1CC(c2ccncc2)c2cc3c(cc2N1)OCCO3 (stereo not drawn)	-14.7	i	2.4	i	-17.8	/	/
